Test results reported in publication PMC1976451 (Nucleic Acids Research, 2007).
Entries after “also recorded” stand apart in the source; their conditions may differ.

Tests used:
pLuc705 cells [1] = experiment: MTT cell viability assay; format: cell-based, human; details: for inhibition of cell proliferation by monomers: 500 μM each, individually or in combination
Outline: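 pLuc705 cells seeded 20 h before at 9000 cells/well. Exposed 24 h to 0, 2, 10, 20, 40 or 60 μM conjugate in OptiMEM with 10% serum; arginine and X monomers given at 500 μM alone or combined. Phase images taken first, then MTT at 0.5 mg/ml final for 4 h at 37°C and DMSO/0.01M HCl 10 min. A540 read; % viability relative to mean of untreated wells; six points, two experiments.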

[2] = cited from earlier work
[3] = test system: fresh rat red blood cells; experiment: Hemolysis assay; format: cell-based; details: 60 μM, 1 h at 37°C, hemoglobin release (absorbance at 540 nm); four data points from two independent experiments
Outline: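 Fresh rat blood red cells exposed 1 h at 37°C to conjugate at 60 μM, with PBS as background and 0.005% TX-100 as positive control. Released hemoglobin read as absorbance at 540 nm. Mean ± SD of four data points from two independent experiments.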

pLuc705 cells [4] = experiment: Microscopic images of treated cells; format: cell-based, human; details: 60 μM, OptiMEM with 10% serum, 24 h, ×100
Outline: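 pLuc705 cells seeded at 9000 cells/well 20 h before treatment, then exposed 24 h to conjugate or vehicle in OptiMEM with 10% serum. Phase-contrast images were taken directly in culture medium on an inverted microscope, before the MTT read-out on the same wells.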

[5] = test system: human β-globin thalassemic intron 2 mutated splice site at nucleotide 705 (pLuc705 cells); experiment: Nuclear activity assay; format: cell-based; details: 24 h; for luciferase activity over the background: 1 μM, OptiMEM with or without 10% serum, RLU per microgram protein; for relative nuclear antisense activity in the oligoarginine, RX, RXR and RB panels: 1 and 5 μM; for luciferase activity compared with conjugates with 8 and 7 repeats: 10 μM; for luciferase activity in 60% serum: 60% serum-containing medium; for reduction of luciferase activity in 10% serum: versus 0% serum, R9−PMO data not shown
Outline: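 Splice-correction luciferase assay in pLuc705 cells, seeded 20 h before at 30 000 cells/well. Cells washed, then treated 24 h with conjugate at 1, 5 or 10 μM in OptiMEM with 0, 10, 30 or 60% serum. Lysed 30 min at 4°C, clarified at 1000g, and luminescence read after adding luciferase reagent. RLU normalised per μg protein (BCA). Mean ± SD of 6–9 points, three independent experiments.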

pLuc705 cells [6] = experiment: Propidium iodide membrane integrity; format: cell-based, human; details: for membrane damage / PI histogram shift with 0.5 or 5 h treatment: 60 μM, 0.5 and 5 h; for effect of addition of 10% serum on membrane toxicity: (RX)8−PMO data not shown; for effect on membrane integrity at higher concentrations: up to 60 µM tested
pLuc705 cells [7] = experiment: Cell uptake assay; format: cell-based, human; details: 2 μM, media containing 30 and 60% serum
Outline: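 pLuc705 cells (HeLa stably carrying luciferase interrupted by β-globin intron 2 with mutated splice site at 705) seeded 20 h before at 100 000 cells/well. Treated 24 h with 2 μM 3′-carboxyfluorescein-tagged conjugate in OptiMEM with 0, 10, 30 or 60% serum. Trypsin 10 min at 37°C strips membrane-bound material, then cells are washed and analysed by flow cytometry. Mean fluorescence ± SD, six points, two independent experiments.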

human liver HepG2 cells = experiment: MTT toxicity in HepG2 cells; format: cell-based; details: up to 60 μM, data not shown
Outline: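 HepG2 cells kept in RPMI 1640 with 2 mM L-glutamine, 100 U/ml penicillin and 10% FBS at 37°C, 5% CO2. Treatments were in OptiMEM with or without FBS. MTT added to a final 0.5 mg/ml for 4 h at 37°C. Most of the medium was replaced with DMSO containing 0.01M HCl for 10 min at 37°C. A540 was normalized to the mean of untreated wells.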

Compound: CC(=O)N[C@@H](CCCNC(=N)N)C(=O)NCCCCCC(=O)N[C@@H](CCCNC(=N)N)C(=O)NCCCCCC(=O)N[C@@H](CCCNC(=N)N)C(=O)NCCCCCC(=O)N[C@@H](CCCNC(=N)N)C(=O)NCCCCCC(=O)N[C@@H](CCCNC(=N)N)C(=O)NCCCCCC(=O)N[C@@H](CCCNC(=N)N)C(=O)NCCCCCC(=O)N[C@@H](CCCNC(=N)N)C(=O)NCCCCCC(=O)N[C@@H](CCCNC(=N)N)C(=O)NCCCCCC(=O)NCCC(=O)N1CCN(P(=O)(OC[C@@H]2CN(P(=O)(OC[C@@H]3CN(P(=O)(OC[C@@H]4CN(P(=O)(OC[C@@H]5CN(P(=O)(OC[C@@H]6CN(P(=O)(OC[C@@H]7CN(P(=O)(OC[C@@H]8CN(P(=O)(OC[C@@H]9CN(P(=O)(OC[C@@H]%10CN(P(=O)(OC[C@@H]%11CN(P(=O)(OC[C@@H]%12CN(P(=O)(OC[C@@H]%13CN(P(=O)(OC[C@@H]%14CN(P(=O)(OC[C@@H]%15CN(P(=O)(OC[C@@H]%16CN(P(=O)(OC[C@@H]%17CN(P(=O)(OC[C@@H]%18CN(P(=O)(OC[C@@H]%19CN(C(C)=O)C[C@H](n%20cnc%21c(N)ncnc%21%20)O%19)N(C)C)C[C@H](n%19ccc(N)nc%19=O)O%18)N(C)C)C[C@H](n%18cnc%19c(N)ncnc%19%18)O%17)N(C)C)C[C@H](n%17cc(C)c(=O)[nH]c%17=O)O%16)N(C)C)C[C@H](n%16cc(C)c(=O)[nH]c%16=O)O%15)N(C)C)C[C@H](n%15cnc%16c(=O)[nH]c(N)nc%16%15)O%14)N(C)C)C[C@H](n%14cnc%15c(N)ncnc%15%14)O%13)N(C)C)C[C@H](n%13ccc(N)nc%13=O)O%12)N(C)C)C[C@H](n%12cc(C)c(=O)[nH]c%12=O)O%11)N(C)C)C[C@H](n%11ccc(N)nc%11=O)O%10)N(C)C)C[C@H](n%10ccc(N)nc%10=O)O9)N(C)C)C[C@H](n9cnc%10c(N)ncnc%109)O8)N(C)C)C[C@H](n8cc(C)c(=O)[nH]c8=O)O7)N(C)C)C[C@H](n7cc(C)c(=O)[nH]c7=O)O6)N(C)C)C[C@H](n6ccc(N)nc6=O)O5)N(C)C)C[C@H](n5cc(C)c(=O)[nH]c5=O)O4)N(C)C)C[C@H](n4ccc(N)nc4=O)O3)N(C)C)C[C@H](n3ccc(N)nc3=O)O2)N(C)C)CC1 (some centres unmarked) [(RX)8−PMO]
- cell viability (pLuc705 cells [1]; 60 μM, OptiMEM with 10% serum, 24 h, mean of six data points): 40%
- stability (of the peptide portion) in cells [2]: completely degraded
- hemolytic activity [3]: compatible with red blood cells
- appearance of treated cells (microscopic images) (pLuc705 cells [4]): rounded and detached from the culture well
- luciferase activity over the background [5]: 10–15 fold
- relative nuclear activity at 2 μM ([5]; 2 μM, OptiMEM with 10% serum, eleven conjugates with 0-8 X compared): highest activity
- change of luciferase activity on addition of 10% serum ([5]; 5 μM): nearly doubled
- relative nuclear activity at 5 μM ([5]; 5 μM, OptiMEM with 10% serum, eleven conjugates with 0-8 X compared): highest activities
- relative nuclear antisense activity in the oligoarginine, RX, RXR and RB panels [5]: highest nuclear antisense activities
- membrane damage / PI histogram shift with 0.5 or 5 h treatment (pLuc705 cells [6]): little immediate membrane damage
- effect of addition of 10% serum on membrane toxicity (pLuc705 cells [6]; 24 h): significantly reduced membrane toxicity
- effect on membrane integrity at higher concentrations (pLuc705 cells [6]): significantly affect membrane integrity

Compound: NCCCCCC(=O)O [X, 6-aminohexanoic acid]
- inhibition of cell proliferation by monomers (pLuc705 cells [1]): no inhibition of cell proliferation

Compound: N=C(N)NCCC[C@H](N)C(=O)O [arginine]
- inhibition of cell proliferation by monomers (pLuc705 cells [1]): no inhibition of cell proliferation

Compound: RBRBRBB [(RB)3−PMO]
- luciferase activity compared with conjugates with 8 and 7 repeats [5]: much lower luciferase activity

Compound: RBRBRBRBRBB [(RB)5−PMO]
- luciferase activity compared with conjugates with 8 and 7 repeats [5]: much lower luciferase activity

Compound: RBRBRBRBRBRBRBRBB [(RB)8−PMO]
- stability (of the peptide portion) in cells [2]: only partially degraded
- change of luciferase activity on addition of 10% serum ([5]; 5 μM): nearly doubled

Compound: RRRRRRRRRXB [R9−PMO]
- luciferase activity in 60% serum [5]: no activity
- reduction of luciferase activity in 10% serum [5]: approximately 30%

Compound: RRRRRRRRXB [R8−PMO]
- luciferase activity in 60% serum [5]: no activity
- reduction of luciferase activity in 10% serum [5]: approximately 30%

Compound: RXRRXRRXRRXRXB [(RXR)4−PMOF]
- effect of higher serum concentrations on uptake (pLuc705 cells [7]): decreased

Compound: RXRRXRRXRRXRXB [(RXR)4−PMO]
- hemolytic activity [3]: compatible with red blood cells
- appearance of treated cells (microscopic images) (pLuc705 cells [4]): rounded and detached from the culture well
- toxicity in HepG2 cells (human liver HepG2 cells): dose-dependent inhibition of cell proliferation
- luciferase activity over the background [5]: 10–15 fold
- change of luciferase activity on addition of 10% serum ([5]; 5 μM): nearly doubled
- relative nuclear antisense activity in the oligoarginine, RX, RXR and RB panels [5]: highest nuclear antisense activities
- membrane damage / PI histogram shift with 0.5 or 5 h treatment (pLuc705 cells [6]): slight shift towards the PI+ region; also recorded: little immediate membrane damage
- cells in the PI+ region (pLuc705 cells [6]; 60 µM, 24 h, serum-free medium, flow cytometry): 57%
- effect of addition of 10% serum on membrane toxicity (pLuc705 cells [6]; 24 h): significantly reduced membrane toxicity
- effect on membrane integrity at higher concentrations (pLuc705 cells [6]): significantly affect membrane integrity

Compound: RXRXRXB [(RX)3−PMO]
- luciferase activity compared with conjugates with 8 and 7 repeats [5]: much lower luciferase activity

Compound: RXRXRXRXRXB [(RX)5−PMO]
- luciferase activity compared with conjugates with 8 and 7 repeats [5]: much lower luciferase activity
